In ChEMBL document CHEMBL1667725, “Tuberatolides, potent FXR antagonists from the Korean marine tunicate Botryllus tuberatus” (J Nat Prod, 2011):
Active and inactive are the calls of the source. The rule behind the calls is not given here.

Experiments:
Bile acid receptor = target: T1, Bile acid receptor (Homo sapiens, UniProt Q96RI1); assay: Antagonist activity at human FXR expressed in CV-1 cells assessed as inhibition of CDCA-induced transactivation after 24 hrs by luciferase reporter gene assay; assay type: functional, cell-based
T1 sequence (Q96RI1 whole entry): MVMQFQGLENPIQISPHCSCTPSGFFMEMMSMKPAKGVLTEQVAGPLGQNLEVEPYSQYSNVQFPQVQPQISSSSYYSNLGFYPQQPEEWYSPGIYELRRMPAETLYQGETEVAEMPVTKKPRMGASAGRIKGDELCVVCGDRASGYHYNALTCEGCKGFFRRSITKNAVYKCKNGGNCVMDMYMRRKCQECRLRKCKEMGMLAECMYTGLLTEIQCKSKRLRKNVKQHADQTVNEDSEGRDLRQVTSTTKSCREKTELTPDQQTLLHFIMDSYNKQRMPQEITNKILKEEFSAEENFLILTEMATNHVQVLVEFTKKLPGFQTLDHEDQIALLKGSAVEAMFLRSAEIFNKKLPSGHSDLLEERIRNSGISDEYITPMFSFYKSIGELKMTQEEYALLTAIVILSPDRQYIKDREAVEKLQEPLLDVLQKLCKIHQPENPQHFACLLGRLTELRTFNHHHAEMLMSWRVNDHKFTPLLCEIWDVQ
How it was run: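 CV-1 cells in DMEM with 10% resin-charcoal-stripped FBS, 24 h at 37 °C, 5% CO2, then transiently co-transfected with pCMX-hFXR, CMXβ-GAL and Tk(EcRE)6-LUC. After 24 h, compounds were co-treated with 50 µM CDCA; harvest at 24 h. Luciferase normalized to β-galactosidase. Transfections in triplicate; experiments repeated more than three times.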

[1] = target: T2, Glucocorticoid receptor (Homo sapiens) (UniProt P04150); assay: Effect on human Gal4-fused GR at 10 uM by luciferase reporter gene assay
T2 sequence (whole entry): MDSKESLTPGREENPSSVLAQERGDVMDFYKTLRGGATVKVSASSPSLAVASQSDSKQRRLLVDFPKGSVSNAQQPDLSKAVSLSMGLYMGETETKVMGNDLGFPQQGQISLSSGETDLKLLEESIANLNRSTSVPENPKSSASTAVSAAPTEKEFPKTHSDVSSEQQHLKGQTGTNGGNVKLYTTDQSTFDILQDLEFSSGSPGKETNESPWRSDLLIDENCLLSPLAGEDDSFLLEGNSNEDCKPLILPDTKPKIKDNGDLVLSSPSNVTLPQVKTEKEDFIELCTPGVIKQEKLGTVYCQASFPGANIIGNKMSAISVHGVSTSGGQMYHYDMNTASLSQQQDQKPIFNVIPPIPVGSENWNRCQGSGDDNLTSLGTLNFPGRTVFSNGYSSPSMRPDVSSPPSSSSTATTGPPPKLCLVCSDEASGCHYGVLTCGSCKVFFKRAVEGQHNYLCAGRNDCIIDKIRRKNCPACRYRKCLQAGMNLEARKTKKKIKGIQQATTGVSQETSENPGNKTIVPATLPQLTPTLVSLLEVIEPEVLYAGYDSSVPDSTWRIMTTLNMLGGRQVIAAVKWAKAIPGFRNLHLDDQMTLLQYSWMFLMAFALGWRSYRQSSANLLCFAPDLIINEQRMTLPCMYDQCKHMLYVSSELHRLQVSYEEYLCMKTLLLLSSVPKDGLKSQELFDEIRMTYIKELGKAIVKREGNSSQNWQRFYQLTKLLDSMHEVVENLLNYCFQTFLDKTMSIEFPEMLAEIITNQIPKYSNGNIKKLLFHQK

[2] = target: T3, Retinoic acid receptor alpha (Homo sapiens) (UniProt P10276); assay: Effect on human Gal4-fused RAR alpha at 10 uM by luciferase reporter gene assay
T3 sequence (whole entry): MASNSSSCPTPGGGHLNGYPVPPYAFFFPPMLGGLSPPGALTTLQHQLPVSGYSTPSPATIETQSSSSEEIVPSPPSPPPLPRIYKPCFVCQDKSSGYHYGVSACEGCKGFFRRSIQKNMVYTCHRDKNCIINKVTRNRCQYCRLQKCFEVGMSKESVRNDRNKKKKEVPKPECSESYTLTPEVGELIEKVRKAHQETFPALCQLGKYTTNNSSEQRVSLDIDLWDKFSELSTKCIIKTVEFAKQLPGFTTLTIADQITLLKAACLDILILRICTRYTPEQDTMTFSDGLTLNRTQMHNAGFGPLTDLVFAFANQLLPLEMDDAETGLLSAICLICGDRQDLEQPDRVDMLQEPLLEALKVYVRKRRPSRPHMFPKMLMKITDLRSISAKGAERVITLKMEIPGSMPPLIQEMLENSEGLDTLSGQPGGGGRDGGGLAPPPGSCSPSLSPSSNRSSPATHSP

[3] = target: T4, Estrogen receptor (Homo sapiens) (UniProt P03372); assay: Effect on human Gal4-fused ERalpha at 10 uM by luciferase reporter gene assay
T4 sequence (whole entry): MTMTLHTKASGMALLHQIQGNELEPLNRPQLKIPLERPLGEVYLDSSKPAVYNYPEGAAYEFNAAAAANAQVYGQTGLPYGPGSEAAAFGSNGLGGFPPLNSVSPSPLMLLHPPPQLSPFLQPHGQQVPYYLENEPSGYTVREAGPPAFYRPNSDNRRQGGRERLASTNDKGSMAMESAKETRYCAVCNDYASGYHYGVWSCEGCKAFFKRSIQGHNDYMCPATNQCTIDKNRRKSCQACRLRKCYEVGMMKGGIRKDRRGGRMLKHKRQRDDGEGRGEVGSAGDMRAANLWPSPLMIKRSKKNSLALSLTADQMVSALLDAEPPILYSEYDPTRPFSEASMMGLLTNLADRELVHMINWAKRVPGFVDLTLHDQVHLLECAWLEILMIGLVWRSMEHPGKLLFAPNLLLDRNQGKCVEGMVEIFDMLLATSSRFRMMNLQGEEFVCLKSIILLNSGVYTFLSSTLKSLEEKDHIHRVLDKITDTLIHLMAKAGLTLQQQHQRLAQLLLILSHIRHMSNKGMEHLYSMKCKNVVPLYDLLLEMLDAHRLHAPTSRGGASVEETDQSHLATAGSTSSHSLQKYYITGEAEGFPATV

Compound	IC50 (Bile acid receptor)	Activity [1]	Activity [2]	Activity [3]
CC(C)=CCCC1=C[C@@H](C/C(C)=C/CC[C@]2(C)C=Cc3cc(O)cc(C)c3O2)OC1=O [2'-EPI-TUBERATOLIDE B]	2.5 µM	inactive	inactive	inactive
CC(C)=CCC/C(=C/CC/C(C)=C/CC[C@]1(C)C=Cc2cc(O)cc(C)c2O1)C(=O)O [(R)-SARGACHROMENOL]	9 µM	inactive	inactive	inactive
CC(C)=CCC/C(=C/CC/C(C)=C/CC[C@@]1(C)C=Cc2cc(O)cc(C)c2O1)C(=O)O [(S)-SARGACHROMENOL]	17 µM	inactive	inactive	inactive
CC(=O)CC/C=C(\C)C[C@@H]1C=C(CCC=C(C)C)C(=O)O1 [TUBERATOLIDE A]	3.9 µM	inactive	inactive	inactive
CC(C)=CCCC1=C[C@@H](C/C(C)=C/CC[C@@]2(C)C=Cc3cc(O)cc(C)c3O2)OC1=O [TUBERATOLIDE B]	1.5 µM	inactive	inactive	inactive
CC(C)=CCCC1=C[C@@H](C/C(C)=C/CC/C(C)=C/CC2=CC(=O)C=C(C)C2=O)OC1=O [YEZOQUINOLIDE]	5.9 µM	inactive	inactive	inactive
